From ChEMBL document CHEMBL4725435, “Second Generation of Zafirlukast Derivatives with Improved Activity against the Oral Pathogen Porphyromonas gingivalis” (ACS Med Chem Lett, 2020)
The source made the active and inactive calls. The calls are words filed in the database; no cut-off is given here.

Columns and labels:
Porphyromonas gingivalis [1] = assay: Antibacterial activity against Porphyromonas gingivalis 381 assessed as bacterial growth inhibition at 100 uM treated for 24 hrs by WST1 assay relative to control; type: functional; settings: read-out: GI
Method in brief: (§1)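 P. gingivalis 381 read by colorimetric WST-1 after 24 h. Derivatives were tested at 1, 10 and 100 μM. Tetracycline was run at 2.81 μM and ZAF at 25 and 50 μM as positive controls, with DMSO as negative control. Percent growth inhibition is versus medium-only cultures. Derivatives had 6 independent replicates per condition; controls had 36.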

Porphyromonas gingivalis [2] = assay: Antibacterial activity against Porphyromonas gingivalis 381 assessed as bacterial growth inhibition at 10 uM treated for 24 hrs by WST1 assay relative to control; type: functional; settings: read-out: GI; method in brief: as §1
[3] = test system: Aggregatibacter actinomycetemcomitans; assay: Antibacterial activity against Aggregatibacter actinomycetemcomitans JP2 assessed as bacterial growth inhibition at 1 to 100 uM treated for 24 hrs by WST1 assay; type: functional, organism-based; settings: dose microM 1-100, time 24.0 hrs
Method in brief: (§2)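 WST-1 colorimetric growth assay across oral bacterial species, 24 h exposure. DMSO as negative control. Positive controls were ZAF at 25 and 50 μM, or penicillin/streptomycin 1X (100 U/mL penicillin, 100 μg/mL streptomycin). Percent growth inhibition is relative to cultures in medium only, averaged from six independent replicates per condition.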

[4] = Cytotoxicity against hTERT-immortalized human OKF6 cells assessed as reduction in cell density at 10 uM incubated for 24 hrs by trypan blue dye based light inverted microscopic analysis; settings: okf6, 24 h
Method in brief: (§3)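 OKF6 cells were imaged by microscopy after 24 h treatment, with derivatives at 10 μM, to judge cell morphology and density from whole-well images. Medium-only and DMSO wells served as negative controls. Staurosporine 8 μM and ZAF 25 μM served as positive controls.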

Veillonella parvula = assay: Antibacterial activity against Veillonella parvula ATCC 10790 assessed as bacterial growth inhibition at 1 to 100 uM treated for 24 hrs by WST1 assay; type: functional, organism-based; settings: dose microM 1-100, time 24.0 hrs; method in brief: as §2
Porphyromonas gingivalis [5] = assay: Bactericidal activity against Porphyromonas gingivalis 381 assessed as growth inhibition at 100 uM treated for 24 hrs under anaerobic conditions followed by culturing in blood agar plate and measured after 5 days of incubation in an anaerobic chamber by CFU assay relative to control; type: functional; settings: read-out: GI
Method in brief: (§4)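 P. gingivalis 381 was exposed in media for 24 h at 1, 10 or 100 μM, then grown on blood agar plates for 5 days under anaerobic conditions and counted as CFUs/mL. Percent inhibition = 100 × [CFUs/mL control − CFUs/mL experimental]/CFUs/mL control, versus medium-only bacteria. Six independent replicates per condition for test compounds, 12 for controls (tetracycline 2.81 μM, ZAF 25/50 μM, DMSO).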

Porphyromonas gingivalis [6] = assay: Bactericidal activity against Porphyromonas gingivalis 381 assessed as growth inhibition at 10 uM treated for 24 hrs under anaerobic conditions followed by culturing in blood agar plate and measured after 5 days of incubation in an anaerobic chamber by CFU assay; type: functional, organism-based; method in brief: as §4
[7] = Cytotoxicity against hTERT-immortalized human OKF6 cells assessed as large and flattened cell morphology at 10 uM incubated for 24 hrs by trypan blue dye based light inverted microscopic analysis; settings: okf6, 24 h; method in brief: as §3
[8] = Cytotoxicity against hTERT-immortalized human OKF6 cells assessed as cell viability at 1 uM incubated for 24 hrs by Annexin V-FITC/propidium iodide staining based flow cytometric analysis relative to control; settings: read-out: Activity
Method in brief: (§5)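 OKF6/hTERT oral keratinocytes were treated for 24 h, then apoptosis and necrosis were assessed by flow cytometry. DMSO served as negative control; staurosporine 8 μM and ZAF 25 μM served as positive controls. Data come from two independent experiments run in duplicate, with at least 10,000 events analysed per condition.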

[9] = Cytotoxicity against hTERT-immortalized human OKF6 cells assessed as cell viability at 10 uM incubated for 24 hrs by Annexin V-FITC/propidium iodide staining based flow cytometric analysis relative to control; settings: read-out: Activity; method in brief: as §5
Porphyromonas gingivalis [10] = assay: Antibacterial activity against Porphyromonas gingivalis 381 assessed as bacterial growth inhibition at 1 uM treated for 24 hrs by WST1 assay relative to control; type: functional; settings: read-out: GI; method in brief: as §1
Porphyromonas gingivalis [11] = assay: Antibacterial activity against Porphyromonas gingivalis 381 assessed as bacterial growth inhibition at 1 to 100 uM treated for 24 hrs by WST1 assay relative to control; type: functional; method in brief: as §1
Porphyromonas gingivalis [12] = assay: Bactericidal activity against Porphyromonas gingivalis 381 assessed as growth inhibition at 1 uM treated for 24 hrs under anaerobic conditions followed by culturing in blood agar plate and measured after 5 days of incubation in an anaerobic chamber by CFU assay relative to control; type: functional, organism-based; method in brief: as §4
[13] = Cytotoxicity against hTERT-immortalized human OKF6 cells assessed as small and rounded cell morphology at 10 uM incubated for 24 hrs by trypan blue dye based light inverted microscopic analysis; settings: okf6, 24 h
Method in brief: (§6)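 Immortalized oral keratinocytes (OKF6/hTERT) were exposed for 24 h to test compounds at 10 μM. Controls were staurosporine at 8 μM or zafirlukast at 25 μM (positive) and medium only or DMSO (negative). Whole-well microscope images were then scored qualitatively for cell density and morphology (size, shape, spacing between cells).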

Porphyromonas gingivalis [14] = assay: Antibacterial activity against Porphyromonas gingivalis 381 assessed as bacterial growth inhibition at 50 uM treated for 24 hrs by WST1 assay relative to control; type: functional; settings: read-out: GI; method in brief: as §1
Porphyromonas gingivalis [15] = assay: Antibacterial activity against Porphyromonas gingivalis 381 assessed as bacterial growth inhibition at 25 uM treated for 24 hrs by WST1 assay relative to control; type: functional; settings: read-out: GI; method in brief: as §1
[16] = Cytotoxicity against hTERT-immortalized human OKF6 cells assessed as reduction in cell density at 25 uM incubated for 24 hrs by trypan blue dye based light inverted microscopic analysis; settings: okf6, 24 h; method in brief: as §3
[17] = Cytotoxicity against hTERT-immortalized human OKF6 cells assessed as small and rounded cell morphology at 25 uM incubated for 24 hrs by trypan blue dye based light inverted microscopic analysis; settings: okf6, 24 h; method in brief: as §3
Porphyromonas gingivalis [18] = assay: Antibacterial activity against Porphyromonas gingivalis 381 assessed as bacterial growth inhibition at 2.81 uM treated for 24 hrs by WST1 assay relative to control; type: functional; settings: read-out: GI; method in brief: as §1
[19] = Cytotoxicity against hTERT-immortalized human OKF6 cells assessed as reduction in cell density at 8 uM incubated for 24 hrs by trypan blue dye based light inverted microscopic analysis; settings: okf6, 24 h; method in brief: as §6
[20] = Cytotoxicity against hTERT-immortalized human OKF6 cells assessed as small and rounded cell morphology at 8 uM incubated for 24 hrs by trypan blue dye based light inverted microscopic analysis; settings: okf6, 24 h; method in brief: as §6
[21] = dose microM 1-100, time 24.0 hrs

COc1ccc(Cc2cn(C)c3ccc([N+](=O)[O-])cc23)cc1C(=O)NS(=O)(=O)c1ccc(F)cc1
inhibition of growth at 100 µM (Porphyromonas gingivalis [1]): 58% | inhibition of growth at 10 µM (Porphyromonas gingivalis [2]): 59%

COc1ccc(Cc2cn(C)c3ccccc23)cc1C(=O)NS(=O)(=O)c1ccc(F)cc1
inhibition of growth at 100 µM (Porphyromonas gingivalis [1]): 58% | inhibition of growth at 10 µM (Porphyromonas gingivalis [2]): 59% | growth inhibition (GI) [3]: inactive | Activity [4]: Non-Toxic | growth inhibition (GI) (Veillonella parvula): inactive | inhibition of growth at 100 µM (Porphyromonas gingivalis [5]): 100% | Activity (Porphyromonas gingivalis [6]): inactive | Activity [7]: Non-Toxic | viability at 24 h, 1 µM [8]: 76% | viability at 24 h, 10 µM [9]: 49%

COc1ccc(Cc2cn(C)c3ccc([N+](=O)[O-])cc23)cc1C(=O)NS(=O)(=O)c1cccc([N+](=O)[O-])c1
inhibition of growth at 1 µM (Porphyromonas gingivalis [10]): 53% | inhibition of growth at 100 µM (Porphyromonas gingivalis [1]): 58% | inhibition of growth at 10 µM (Porphyromonas gingivalis [2]): 59%

COc1ccc(Cc2cn(C)c3ccc([N+](=O)[O-])cc23)cc1C(=O)NS(=O)(=O)c1ccccc1
inhibition of growth at 1 µM (Porphyromonas gingivalis [10]): 0%

COc1ccc(Cc2cn(C)c3ccccc23)cc1C(=O)NS(=O)(=O)c1cccc([N+](=O)[O-])c1
inhibition of growth at 1 µM (Porphyromonas gingivalis [10]): 18% | inhibition of growth at 100 µM (Porphyromonas gingivalis [1]): 58% | inhibition of growth at 10 µM (Porphyromonas gingivalis [2]): 50% | growth inhibition (GI) [3]: inactive | Activity [4]: Non-Toxic | growth inhibition (GI) (Veillonella parvula): inactive | inhibition of growth at 100 µM (Porphyromonas gingivalis [5]): 100% | Activity (Porphyromonas gingivalis [6]): inactive | Activity [7]: Non-Toxic | viability at 24 h, 1 µM [8]: 76% | viability at 24 h, 10 µM [9]: 49% | growth inhibition (GI) (Porphyromonas gingivalis [11]; dose microM 1-100): 18%

COc1ccc(Cc2c[nH]c3ccccc23)cc1C(=O)NS(=O)(=O)c1ccccc1F
growth inhibition (GI) (Porphyromonas gingivalis [11]; [21]): inactive

COc1ccc(Cc2cn(C)c3ccccc23)cc1C(=O)NS(=O)(=O)c1ccc2ccccc2c1
inhibition of growth at 100 µM (Porphyromonas gingivalis [1]): 58% | growth inhibition (GI) [3]: inactive | Activity [4]: Toxic | growth inhibition (GI) (Veillonella parvula): inactive | inhibition of growth at 100 µM (Porphyromonas gingivalis [5]): 100% | Activity (Porphyromonas gingivalis [6]): inactive | Activity [7]: Non-Toxic | viability at 24 h, 1 µM [8]: 76% | viability at 24 h, 10 µM [9]: 49%

COc1ccc(Cc2cn(C)c3ccccc23)cc1C(=O)NS(=O)(=O)c1ccccc1C
inhibition of growth at 1 µM (Porphyromonas gingivalis [10]): 16% | inhibition of growth at 100 µM (Porphyromonas gingivalis [1]): 74% | inhibition of growth at 10 µM (Porphyromonas gingivalis [2]): 56%

COc1ccc(Cc2cn(C)c3ccccc23)cc1C(=O)NS(=O)(=O)c1ccc([N+](=O)[O-])cc1
growth inhibition (GI) (Porphyromonas gingivalis [11]; dose microM 1-100): 0%

COc1ccc(Cc2cn(C)c3ccc([N+](=O)[O-])cc23)cc1C(=O)NS(=O)(=O)c1ccc([N+](=O)[O-])cc1
inhibition of growth at 1 µM (Porphyromonas gingivalis [10]): 53% | inhibition of growth at 100 µM (Porphyromonas gingivalis [1]): 58% | inhibition of growth at 10 µM (Porphyromonas gingivalis [2]): 59% | growth inhibition (GI) [3]: inactive | Activity [4]: Toxic | growth inhibition (GI) (Veillonella parvula): inactive | inhibition of growth at 100 µM (Porphyromonas gingivalis [5]): 100% | Activity (Porphyromonas gingivalis [6]): Active | Activity (Porphyromonas gingivalis [12]): Active | Activity [13]: Toxic | viability at 24 h, 1 µM [8]: 76% | viability at 24 h, 10 µM [9]: 49%

COc1ccc(Cc2cn(C)c3ccccc23)cc1C(=O)NS(=O)(=O)c1ccccc1F
inhibition of growth at 100 µM (Porphyromonas gingivalis [1]): 55%

COc1ccc(Cc2c[nH]c3ccccc23)cc1C(=O)NS(=O)(=O)c1ccc2ccccc2c1
growth inhibition (GI) (Porphyromonas gingivalis [11]; [21]): inactive

COc1ccc(Cc2cn(C)c3ccc([N+](=O)[O-])cc23)cc1C(=O)NS(=O)(=O)c1ccc2ccccc2c1
inhibition of growth at 100 µM (Porphyromonas gingivalis [1]): 58% | inhibition of growth at 10 µM (Porphyromonas gingivalis [2]): 57%

COc1ccc(Cc2c[nH]c3ccccc23)cc1C(=O)NS(=O)(=O)c1ccc(F)cc1
growth inhibition (GI) (Porphyromonas gingivalis [11]; [21]): inactive

COc1ccc(Cc2cn(C)c3ccc([N+](=O)[O-])cc23)cc1C(=O)NS(=O)(=O)c1cccc(F)c1
inhibition of growth at 1 µM (Porphyromonas gingivalis [10]): 53% | inhibition of growth at 100 µM (Porphyromonas gingivalis [1]): 58% | inhibition of growth at 10 µM (Porphyromonas gingivalis [2]): 59% | growth inhibition (GI) [3]: inactive | Activity [4]: Toxic | growth inhibition (GI) (Veillonella parvula): inactive | inhibition of growth at 100 µM (Porphyromonas gingivalis [5]): 100% | Activity (Porphyromonas gingivalis [6]): Active | Activity (Porphyromonas gingivalis [12]): Active | Activity [13]: Toxic | viability at 24 h, 1 µM [8]: 76% | viability at 24 h, 10 µM [9]: 49%

COc1cc(C(=O)NS(=O)(=O)c2ccccc2C)ccc1Cc1cn(C)c2ccc(NC(=O)OC3CCCC3)cc12 [ZAFIRLUKAST]
inhibition of growth at 50 µM (Porphyromonas gingivalis [14]): 68% | inhibition of growth at 25 µM (Porphyromonas gingivalis [15]): 70% | Activity [16]: Toxic | Activity [17]: Toxic

COc1ccc(Cc2cn(C)c3ccccc23)cc1C(=O)NS(=O)(=O)c1cccc(F)c1
inhibition of growth at 1 µM (Porphyromonas gingivalis [10]): 14% | inhibition of growth at 100 µM (Porphyromonas gingivalis [1]): 73% | inhibition of growth at 10 µM (Porphyromonas gingivalis [2]): 57% | growth inhibition (GI) [3]: inactive | Activity [4]: Non-Toxic | growth inhibition (GI) (Veillonella parvula): inactive | inhibition of growth at 100 µM (Porphyromonas gingivalis [5]): 100% | Activity (Porphyromonas gingivalis [6]): inactive | Activity [7]: Non-Toxic | viability at 24 h, 1 µM [8]: 76% | viability at 24 h, 10 µM [9]: 49%

COc1ccc(Cc2cn(C)c3ccc([N+](=O)[O-])cc23)cc1C(=O)NS(=O)(=O)c1ccccc1F
inhibition of growth at 1 µM (Porphyromonas gingivalis [10]): 53% | inhibition of growth at 100 µM (Porphyromonas gingivalis [1]): 58% | inhibition of growth at 10 µM (Porphyromonas gingivalis [2]): 59%

CN(C)[C@@H]1C(O)=C(C(N)=O)C(=O)[C@@]2(O)C(O)=C3C(=O)c4c(O)cccc4[C@@](C)(O)[C@H]3C[C@@H]12 [TETRACYCLINE]
inhibition of growth at 2.81 µM (Porphyromonas gingivalis [18]): 51%

CN[C@@H]1C[C@H]2O[C@@](C)([C@@H]1OC)n1c3ccccc3c3c4c(c5c6ccccc6n2c5c31)C(=O)NC4 [STAUROSPORINE]
Activity [19]: Toxic | Activity [20]: Toxic
